Laboratory results taken from ChEMBL document CHEMBL3351619 (J Med Chem, 2014).
pEC50, pIC50, pKi: −log10 of the molar value. Activity calls are given as the source filed them. The calls are words filed in the database; no cut-off is given here.

Experiments:
[1] = target: T1, 5-hydroxytryptamine receptor 1A (Homo sapiens, UniProt P08908); assay: Displacement of [3H]-8-OH-DPAT from human 5-HT1A expressed in CHO-K1 cells after 120 mins by scintillation spectrometry; assay type: cell-based
T1 sequence (P08908 whole entry): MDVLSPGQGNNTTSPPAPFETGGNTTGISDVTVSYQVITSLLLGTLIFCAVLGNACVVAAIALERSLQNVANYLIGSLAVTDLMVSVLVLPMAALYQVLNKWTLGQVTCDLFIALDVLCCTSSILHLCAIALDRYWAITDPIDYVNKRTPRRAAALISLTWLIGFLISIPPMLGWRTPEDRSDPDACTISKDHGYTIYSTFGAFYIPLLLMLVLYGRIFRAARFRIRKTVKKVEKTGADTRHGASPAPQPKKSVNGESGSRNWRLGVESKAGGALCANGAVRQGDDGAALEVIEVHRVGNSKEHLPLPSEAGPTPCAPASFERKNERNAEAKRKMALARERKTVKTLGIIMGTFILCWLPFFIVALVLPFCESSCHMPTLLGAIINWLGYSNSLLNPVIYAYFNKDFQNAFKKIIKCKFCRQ
Procedure, shortened: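 Competitive radioligand binding on membranes from transfected cells expressing human 5-HT1A receptor, with [3H]-8-OH-DPAT as the radioligand. Affinity is given as Ki, the mean of two to four experiments, each run in triplicate.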

[2] = target: T2, 5-hydroxytryptamine receptor 7 (Homo sapiens, UniProt P34969); assay: Displacement of [3H]LSD from human 5-HT7 expressed in HEK-293 cells after 120 mins by scintillation spectrometry; assay type: cell-based, HEK293
T2 sequence (P34969 whole entry): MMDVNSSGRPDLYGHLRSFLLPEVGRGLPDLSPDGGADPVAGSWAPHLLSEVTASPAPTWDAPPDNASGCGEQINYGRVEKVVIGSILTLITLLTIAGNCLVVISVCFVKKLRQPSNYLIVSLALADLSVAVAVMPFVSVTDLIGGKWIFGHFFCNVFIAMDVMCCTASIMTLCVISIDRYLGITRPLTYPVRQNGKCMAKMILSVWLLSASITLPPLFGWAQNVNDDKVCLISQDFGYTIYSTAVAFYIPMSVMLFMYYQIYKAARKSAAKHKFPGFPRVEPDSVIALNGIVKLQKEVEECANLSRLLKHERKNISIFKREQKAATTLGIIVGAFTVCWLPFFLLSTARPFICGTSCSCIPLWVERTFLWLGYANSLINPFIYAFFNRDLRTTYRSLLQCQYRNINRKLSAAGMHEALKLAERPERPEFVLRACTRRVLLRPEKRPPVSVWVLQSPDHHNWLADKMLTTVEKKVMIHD
Procedure, shortened: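 Competition binding on membranes of CHO-K1 or HEK-293 cells transfected with human 5-HT7 receptor, radioligand [3H]LSD; 5-CT as reference. Two to four experiments, each in triplicate; Ki reported as mean.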

[3] = target: T2, 5-hydroxytryptamine receptor 7; assay: Antagonist activity at human 5-HT7 expressed in HEK-293 cells assessed as inhibition in serotonin-induced increase in cAMP level after 45 mins by HTRF assay; assay type: functional, cell-based, HEK293
Procedure, shortened: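 From the concentration–response curve, maximal inhibition (Imax) and IC50 were read, and the dissociation constant KB was calculated.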

[4] = target: 5-hydroxytryptamine receptor 2A (Homo sapiens) (UniProt P28223); assay: Displacement of [3H]ketanserin from 5-HT2A (unknown origin) at 1 uM after 60 mins
Chain of 5-hydroxytryptamine receptor 2A (Homo sapiens) (P28223 whole entry): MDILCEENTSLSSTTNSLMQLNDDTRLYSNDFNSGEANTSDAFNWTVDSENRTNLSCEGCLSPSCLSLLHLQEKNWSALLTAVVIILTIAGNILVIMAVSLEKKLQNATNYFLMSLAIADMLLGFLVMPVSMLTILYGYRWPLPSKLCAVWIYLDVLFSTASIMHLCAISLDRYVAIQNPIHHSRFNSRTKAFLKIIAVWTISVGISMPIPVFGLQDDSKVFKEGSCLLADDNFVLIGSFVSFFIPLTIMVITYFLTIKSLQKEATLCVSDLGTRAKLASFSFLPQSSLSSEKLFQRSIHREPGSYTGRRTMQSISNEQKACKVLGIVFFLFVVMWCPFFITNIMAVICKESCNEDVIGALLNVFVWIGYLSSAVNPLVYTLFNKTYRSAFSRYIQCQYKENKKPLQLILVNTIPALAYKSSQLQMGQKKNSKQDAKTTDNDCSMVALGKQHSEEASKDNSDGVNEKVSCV
Procedure, shortened: (§1)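 Single test concentration of 1 μM; percent displacement of the respective radioligand binding at each target.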

Mus musculus [5] = assay: Antidepressant activity in C57BL/6J mouse assessed as decrease in the immobility at 10 mg/kg, ip administered as single dose measured for last 4 mins of test by tail suspension method relative to vehicle-treated control; assay type: functional, organism-based; set-up: dose 10 mg/kg
Mus musculus [6] = assay: Antidepressant activity in C57BL/6J mouse assessed as decrease in the immobility at 1 mg/kg, ip administered as single dose measured for last 4 mins of test by forced swim test relative to vehicle-treated control; assay type: functional, organism-based; set-up: dose 1 mg/kg
Procedure, shortened: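 Male and female C57BL/6J mice, 8−12 weeks, group housed; single ip injection, 0.9% saline vehicle; start 9:00 h. Mouse placed 6 min in clear cylinder (16 cm diameter, 25 cm high) holding 10 cm of 25 °C water, replaced between animals; trained observer scored immobility (no movement beyond keeping head above surface) over last 4 min. N = 7−9/group; Student's two-tailed unpaired t test.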

[7] = target: Sodium-dependent serotonin transporter (Homo sapiens) (UniProt P31645); assay: Displacement of [3H]imipramine from 5-HT transporter (unknown origin) at 1 uM after 60 mins; procedure, shortened: as §1
Chain of Sodium-dependent serotonin transporter (Homo sapiens) (P31645 whole entry, looked up): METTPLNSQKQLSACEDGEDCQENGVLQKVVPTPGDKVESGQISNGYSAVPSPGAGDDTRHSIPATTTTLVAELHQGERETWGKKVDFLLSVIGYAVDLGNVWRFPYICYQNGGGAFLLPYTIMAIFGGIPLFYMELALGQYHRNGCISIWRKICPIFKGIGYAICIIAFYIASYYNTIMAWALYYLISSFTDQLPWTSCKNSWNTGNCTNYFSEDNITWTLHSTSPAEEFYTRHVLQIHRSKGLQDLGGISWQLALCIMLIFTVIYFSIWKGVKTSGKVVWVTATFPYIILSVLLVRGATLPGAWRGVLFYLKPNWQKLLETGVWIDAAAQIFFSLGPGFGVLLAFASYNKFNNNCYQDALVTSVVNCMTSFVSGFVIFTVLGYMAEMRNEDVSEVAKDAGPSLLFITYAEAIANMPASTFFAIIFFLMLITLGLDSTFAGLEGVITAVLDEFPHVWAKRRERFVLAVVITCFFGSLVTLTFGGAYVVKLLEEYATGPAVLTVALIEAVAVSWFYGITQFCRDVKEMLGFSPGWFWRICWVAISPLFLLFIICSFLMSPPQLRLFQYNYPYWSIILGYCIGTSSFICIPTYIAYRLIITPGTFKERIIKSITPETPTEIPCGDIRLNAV

[8] = target: T3, Corticotropin-releasing factor receptor 1 (Homo sapiens) (UniProt P34998); assay: Displacement of [125I]sauvagine from CRF1 (unknown origin) at 1 uM after 120 mins; procedure, shortened: as §1
T3 sequence (whole entry): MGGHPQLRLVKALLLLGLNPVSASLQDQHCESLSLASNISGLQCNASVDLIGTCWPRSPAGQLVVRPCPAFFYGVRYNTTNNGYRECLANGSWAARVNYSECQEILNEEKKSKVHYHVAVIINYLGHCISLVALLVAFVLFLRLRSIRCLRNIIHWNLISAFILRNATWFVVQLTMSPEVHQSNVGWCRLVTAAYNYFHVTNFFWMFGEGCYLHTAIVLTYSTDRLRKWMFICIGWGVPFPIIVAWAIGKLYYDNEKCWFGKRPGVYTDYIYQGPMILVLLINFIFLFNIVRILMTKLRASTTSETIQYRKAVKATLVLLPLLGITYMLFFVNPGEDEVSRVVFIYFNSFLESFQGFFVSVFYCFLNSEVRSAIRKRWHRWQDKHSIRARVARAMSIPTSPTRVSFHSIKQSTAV

Mus musculus [9] = assay: Antidepressant activity in C57BL/6J mouse assessed as decrease in the immobility at 1 mg/kg, ip administered as single dose measured for last 4 mins of test by tail suspension method relative to vehicle-treated control; assay type: functional, organism-based; set-up: dose 1 mg/kg
[10] = target: Melatonin receptor (Homo sapiens) (UniProt P48039+P49286); assay: Displacement of [125I]-2-iodomelatonin from MT1 (unknown origin) at 1 uM after 60 mins; assay type: protein assay; procedure, shortened: as §1
Mus musculus [11] = assay: Effect on core body temperature in C57BL/6J mouse at 0.3 to 1 mg/kg, ip administered as single dose; assay type: functional, organism-based
Procedure, shortened: (§2)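 C57BL/6J mice (male and female, 8−12 weeks), single ip doses in 0.9% saline vehicle, start 9:00 h. Rectal probe core temperature taken at baseline just before injection, at 15 and 30 min, then every 30 min to 2 h. For antagonism, test drug given 30 min before 8-OH-DPAT (0.3 mg/kg ip).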

Mus musculus [12] = assay: Inhibition of 8-OH-DPAT-induced hypothermia in C57BL/6J mouse assessed as reduction in core body temperature at 1 mg/kg, ip administered 30 mins prior challenge as single dose; assay type: functional, organism-based; set-up: dose 1 mg/kg; procedure, shortened: as §2
[13] = target: T2, 5-hydroxytryptamine receptor 7; assay: Agonist activity at human 5-HT7 expressed in HEK-293 cells assessed as increase in cAMP level after 45 mins by HTRF assay; assay type: functional, cell-based, HEK293

Structure (SMILES) | pKi [1] | pKi [2] | pIC50 [3] | also measured
O=C1Cc2ccccc2N1CCCCN1CC[C@H]2CCCC[C@@H]2C1 (racemic) | 6.33 | 7.54 |  | 
CN1C[C@@H](NS(=O)(=O)N(C)C)C[C@@H]2c3cccc4c3c(cn4C)C[C@H]21 [MESULERGINE] |  |  | 6.54 | 
O=C1Cc2ccccc2N1CC/C=C/CCN1CCc2ccccc2C1 | < 6.00 | 9.15 | 5.66 | inhibition [4]: 15%; Activity (Mus musculus [5]): inactive; Activity (Mus musculus [6]): Active; inhibition [7]: 14%; inhibition [8]: -10%; Activity (Mus musculus [9]): Active; inhibition [10]: -4%; Activity (Mus musculus [11]): inactive; inhibition (Mus musculus [12]): Active; pEC50 [13]: 6.64
O=C1Cc2ccccc2N1CCCCCN1CC[C@H]2CCCC[C@@H]2C1 (racemic) | 6.31 | 7.39 |  | 
O=C1Cc2ccccc2N1CCCCCCCN1CC[C@H]2CCCC[C@@H]2C1 (racemic) | < 6.00 | 7.21 |  | 
O=C1Cc2ccccc2N1CCCCCN1CCc2ccccc2C1 | 6.28 | 7.55 |  | 
O=C1Cc2ccccc2N1CCCCCCCN1CCc2ccccc2C1 | < 6.00 | 7.44 |  | 
O=C1Cc2ccccc2N1CC/C=C/CCN1CC[C@H]2CCCC[C@@H]2C1 (racemic) | < 6.00 | 8.57 | 5.64 | pEC50 [13]: 7.22
O=C1Cc2ccccc2N1CCCCCCN1CCc2ccccc2C1 | 6.24 | 7.62 |  | 
